Sampled rows, rich in hits. Any-hit rate of the full collection: about 2.9%.
NR1D1 modulator – Rev-erb alpha (human) modulation; Rev-erbα–FITC-DNA binding, fluorescence polarization, 90 min; activity, % at 10 µM; actives 0.79% (n = 370,000); AID 1259318;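 active means activity above about 14%, limit read from the data; passing the limit was not always enough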
Target sequence (P20393 whole entry, looked up): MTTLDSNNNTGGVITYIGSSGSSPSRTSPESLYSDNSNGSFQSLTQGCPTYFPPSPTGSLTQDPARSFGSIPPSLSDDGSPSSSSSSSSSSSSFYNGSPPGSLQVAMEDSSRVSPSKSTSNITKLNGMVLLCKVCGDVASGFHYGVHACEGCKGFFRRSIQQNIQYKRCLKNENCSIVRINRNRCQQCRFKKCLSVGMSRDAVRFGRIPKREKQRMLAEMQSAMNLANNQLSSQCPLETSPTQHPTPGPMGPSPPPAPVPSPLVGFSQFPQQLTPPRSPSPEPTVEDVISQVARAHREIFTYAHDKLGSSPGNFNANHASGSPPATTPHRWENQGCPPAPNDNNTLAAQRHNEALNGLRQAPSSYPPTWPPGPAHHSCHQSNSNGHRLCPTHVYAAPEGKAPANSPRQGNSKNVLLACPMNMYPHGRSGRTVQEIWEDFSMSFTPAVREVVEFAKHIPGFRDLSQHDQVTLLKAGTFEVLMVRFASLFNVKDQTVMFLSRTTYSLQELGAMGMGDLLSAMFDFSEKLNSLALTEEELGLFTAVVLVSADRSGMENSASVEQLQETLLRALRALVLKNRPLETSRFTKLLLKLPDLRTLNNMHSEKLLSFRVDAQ
hiPSC survival – enhancers of human iPSC single-cell survival | hiPSC single-cell survival, ATPlite luminescence; 100% = ROCK inhibitor wells, 0% = DMSO | survival enhancement, % at 20 µM | actives 0.044% (n = 360,000) | AID 602274; in the data active means survival enhancement above about 18%;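 further: cells exposed to compounds for 16 hours before the ATP read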
beta cell repl – induces beta-cell replication in MIN6 cells. MIN6 cells proliferation, ATPlite luminescence, 48 h; cells starved in 0.2% serum; 100% = growth in 10% serum. proliferation, % at 10 µM. actives 0.29% (n = 330,000). AID 2380;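 active means compounds whose signal lies at least 3.5 SD above the mean of all wells on their plate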
PG9 Ab binder – PG9 antibody binding by small molecule. TR-FRET gp120-PG9 antibody binding. inhibition, % at 6.7 µM. actives 0.43% (n = 360,000). AID 624416; in the data active means inhibition above about 8.5%
T cruzi repl – T. cruzi replication inhibition | T. cruzi beta-gal in NIH3T3, luminescence, 90 h | inhibition, % (no concentration beside the values) | actives 1.4% (n = 300,000) | AID 1885;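 active means mean inhibition across valid replicates above about 55%, limit read from the data; inconclusive means mean below that limit but half or more replicates reach it; inactive means mean below it, under half of replicates reach it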;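 further: signal also drops with host cell toxicity which is not excluded here; higher percent means less beta-gal luminescence so fewer parasites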
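System: Mouse NIH/3T3 fibroblasts infected with β-gal-expressing T. cruzi Tulahuen C4 | Quantity: NIH/3T3 cells, 5,000 per well | Reagent: 5000 reporter trypomastigotes per well | Dosing: Compound pinned at 50 nL/well, DMSO | Schedule: 3 h host attachment, then at least 90 h co-culture | Detection: GalScreen luminescence, 60 min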
H9c2 TAG inh – reduces triacylglycerol accumulation in H9c2 cells; Nile Red lipid (TAG) fluorescence; cells loaded with 200 µM oleic acid; inhibition, % at 12.5 µM; actives 0.66% (n = 230,000);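 active means pattern-corrected inhibition of lipid staining of at least 50% with the nuclear-stain viability signal not falling by more than 50%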
NR1D1 mod conf – Rev-erb alpha (human) modulation, hit confirmation; shares compounds with NR1D1 modulator; Rev-erb alpha FITC-DNA binding, fluorescence polarization, 90 min; activation, % at 25 µM; actives 61% (n = 3,000); AID 1259319;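 active means activation at or above a set limit, or at least 3 SD above the negative control mean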
RORg DNA counter – counter-screen for Rev-erb alpha modulators: RORgamma DNA binding; shares compounds with NR1D1 modulator; purified RORgamma protein-FITC-DNA binding, fluorescence polarization; IC50, µM; actives 8% (n = 910); AID 1259320;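 active means Compounds whose fitted half-maximal concentration for disrupting protein-DNA binding is below 10 micromolar; the record names Rev-erb in its text, so the target is in doubt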
A number is an active result; . = inactive; ? = inconclusive; / = no result given.

SMILES	NR1D1 modulator	hiPSC survival	beta cell repl	PG9 Ab binder	T cruzi repl	H9c2 TAG inh	NR1D1 mod conf	others
CC(C)CC1NC(=O)c2cccnc2-n2c1nc1cc(F)ccc1c2=O (stereo unspecified)	.	.	/	.	/	.	/
CCOC(=O)Cn1c(-c2nonc2NC(=O)c2ccccc2F)nc2ccccc21	27	.	.	.	.	.	.
Cc1ccc(N(Cc2cc3cc(C)ccc3[nH]c2=O)C(=O)c2cccs2)cc1	48	.	.	.	.	/	79	RORg DNA counter=.
CC(C)=CC(=O)O[C@@H]1Cc2c(ccc3ccc(=O)oc23)OC1(C)C	26	.	.	.	/	.	23
CCOC(=O)N1CCN(c2ncnc3c2oc2nc(C(C)C)c4c(c23)CCC4)CC1	45	.	.	.	.	/	84	RORg DNA counter=.
Cc1ccc2cc(-c3noc(C4CCCCC4)n3)c(=O)[nH]c2c1	41	.	.	.	.	.	34	RORg DNA counter=.
Cc1cccc(C)c1NC1=NC(C)(C)N=C(N)N1	.	.	.	.	.	.	/
CCOc1ccc(C2c3[nH]c4ccccc4c3C[C@H]3C(=O)N(C4CCN(Cc5ccccc5)CC4)CC(=O)N23)cc1OC (stereo partly specified)	.	.	.	.	.	/	/
CCOCC(=O)Nc1nc2ccc(S(C)(=O)=O)cc2s1	.	.	.	.	.	.	/
Cc1cc(C)c2nc(N(CCCN(C)C)C(=O)c3ccc(S(=O)(=O)N4CCCCCC4)cc3)sc2c1	.	.	.	.	.	.	/
Cc1cc2cc3c(cc2nc1SCC(=O)OC(C)C)OCO3	.	.	.	.	.	.	/
CC1(C(=O)NS(=O)(=O)c2cccc(Cl)c2)CCN1C(=O)CC1CCCCC1 (stereo unspecified)	16	.	/	.	/	.	.
Cc1ccc(-c2nc(N)c3c(-c4ccc(C)cc4)nn(C(C)(C)C)c3n2)cc1	30	.	.	.	.	.	.
Cc1ccc(-c2nnn3c2nc(NC(C)C)c2ccccc23)cc1	48	.	.	.	.	/	24
O=C(Nc1nc2ccc(Cl)cc2s1)c1cccc(N2C(=O)CCC2=O)c1	43	.	.	.	.	.	.
CCn1c(SCC(=O)NCCc2ccccc2)nc2sc3c(c2c1=O)CCN(C)C3	.	.	.	.	/	.	/
Cc1cccc(NC(=O)Nc2ccc3c(c2)N(C)C(=O)CS3)n1	.	.	.	.	.	.	/
Cc1ccc2c3c(c(SCC(=O)Nc4nonc4C)nc2c1)CCCC3	26	.	.	.	.	/	39	RORg DNA counter=.
Cc1ccc(N2C(=O)c3cccc4c(N)ccc(c34)C2=O)c2cccnc12	126	.	.	.	.	.	131
COc1ccc(C(=O)Nc2ccc(C(F)(F)F)n(C)c2=O)cc1	47	.	.	.	.	/	32	RORg DNA counter=.
CCC(CC)c1nnc(NC(=O)C23CC4CC(CC(NC(C)=O)(C4)C2)C3)s1	.	.	.	.	.	.	/
CCOC(=O)N1CCC(NC(=O)c2cc3c(-c4ccc(Cl)cc4)nn(C)c3s2)CC1	20	.	.	.	/	.	19
CCC(CC)COC(=O)C1=C(C)NC(=O)NC1c1ccc(OC)cc1 (stereo unspecified)	21	.	.	.	.	/	20
C[C@H](NC(=O)c1ccccc1Cl)C(=O)OCC(=O)N1CC2(C)CC1CC(C)(C)C2 (stereo partly specified)	.	.	.	.	.	/	/
O=[N+]([O-])c1ccc(N/N=C/c2c[nH]c3ccccc23)cc1	.	.	.	.	.	.	/
SMILES	NR1D1 modulator	hiPSC survival	beta cell repl	PG9 Ab binder	T cruzi repl	H9c2 TAG inh	NR1D1 mod conf	others
Nc1c(-c2ccc(Cl)cc2)nnn1-c1ccccc1	.	.	.	.	.	/	/
COc1ccccc1N(C)S(=O)(=O)c1ccc(Cl)c(C(=O)OCc2c(C)noc2C)c1	18	.	.	.	.	.	.
Cc1ccccc1CN1C(=O)CSCC1(C)C(=O)NC(C)C (stereo unspecified)	.	/	/	.	/	/	/
N#Cc1cc2cc3c(cc2nc1SCC(=O)OC1CCCCC1)OCO3	79	.	.	.	.	.	38
O=C(NN1C(=O)/C(=C\c2ccc(O)c([N+](=O)[O-])c2)SC1=S)c1ccccc1Cl	28	.	.	.	.	.	.
COc1ccc(CC(=O)N(Cc2ccccc2)C(C)C)cc1	.	.	.	.	.	/	/
O=C(CNC(=S)N(Cc1ccc(F)cc1)C1CCCCC1)NCCN1CCOCC1	.	.	.	.	.	.	/
CCOc1cc(/C=C2/C(=N)N3C=CSC3=NC2=O)ccc1OCCCOc1ccccc1C	18	.	.	.	.	/	.
Cc1ccc(S(=O)(=O)Nc2ccc(C(=O)NCc3ccccn3)cc2)cc1	.	.	.	.	.	.	/
O=C(Nc1ccc(Br)cc1F)c1ccc2nsnc2c1	31	.	.	.	.	/	22
CC1=C(C(=O)OC2CCCCC2)C(c2ccccc2Br)NC(=O)N1 (stereo unspecified)	15	.	.	.	.	/	.
CCOc1ccccc1CN1CCN(Cc2c[nH]c3ccccc23)CC1CCO (stereo unspecified)	.	.	.	.	.	.	/
Cc1ccc(NC(=O)CSc2nc3ccccc3nc2N2CCOCC2)cc1	.	.	.	.	.	.	/
NC(=O)c1cc(S(=O)(=O)NCCc2ccccc2)cs1	.	.	.	.	.	/	/
CCOCC(O)CNc1ccccc1 (stereo unspecified)	.	.	.	.	.	/	/
Cc1cc(=O)oc2cc(NC(=O)c3c(Cl)cnn3C)ccc12	21	.	.	.	.	.	.
CCOC(=O)c1c(NC(=O)c2nc3n(n2)C(C(F)F)CC(C)N3)sc2c1CCCC2 (stereo unspecified)	22	.	.	.	.	/	.
Cc1cc2c(=O)oc(-c3ccc(Br)cc3)nc2s1	31	.	.	.	.	.	.
CCOc1ccc(-n2cc(C(=O)Nc3cccc(C)n3)c3cc(OC)c(OC)cc3c2=O)cc1	35	.	.	.	.	.	.
Cc1ccc(NC(=O)c2ccc3nsnc3c2)c(Cl)c1	27	.	.	.	.	/	.
Cc1ccc(Nc2nc(N)nc(CN3CCCCCC3)n2)c(C)c1	.	.	.	.	.	/	/
